The target in test [1] is T1, Phospholipase A2, membrane associated (Homo sapiens, UniProt P14555).
T1 sequence (P14555 whole entry): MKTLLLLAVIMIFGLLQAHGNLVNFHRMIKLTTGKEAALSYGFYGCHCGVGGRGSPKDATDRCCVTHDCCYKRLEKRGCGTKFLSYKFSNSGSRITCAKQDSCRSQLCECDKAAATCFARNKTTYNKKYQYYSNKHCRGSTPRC
The test can be described thus: Inhibition of human group 2A sPLA2 by fluorescence assay. A digest of the protocol:
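Continuous fluorimetric assay with recombinant human GIIA sPLA2 (6 ng/well) on pyrPG vesicles, pH 8.0 Tris buffer with Ca2+, KCl and BSA. Readout at ex 342/em 395 nm, initial slopes. […] Nonlinear variable-slope sigmoidal fit gives IC50; mean of duplicate or triplicate analyses with SD.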

In test [2] the target is T2, Phospholipase A2 group V (Homo sapiens, UniProt P39877).
T2 sequence (P39877 whole entry): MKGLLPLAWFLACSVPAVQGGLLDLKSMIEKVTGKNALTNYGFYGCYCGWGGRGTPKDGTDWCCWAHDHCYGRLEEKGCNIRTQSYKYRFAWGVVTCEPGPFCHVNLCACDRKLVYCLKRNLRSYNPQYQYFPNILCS
The test is described as follows: Inhibition of human group 5 sPLA2 by fluorescence assay. A digest of the protocol: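 Recombinant human GV sPLA2 (12.5 ng/well) with pyrPG vesicle substrate in Tris-HCl pH 8.0, KCl, CaCl2 and BSA. Monitored by fluorescence (342/395 nm), using initial slopes. […] IC50 by variable-slope sigmoidal regression on log concentration; duplicate or triplicate runs, mean with SD.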

Test [3] addresses T3, Group 10 secretory phospholipase A2 (Homo sapiens, UniProt O15496).
T3 sequence (O15496 whole entry): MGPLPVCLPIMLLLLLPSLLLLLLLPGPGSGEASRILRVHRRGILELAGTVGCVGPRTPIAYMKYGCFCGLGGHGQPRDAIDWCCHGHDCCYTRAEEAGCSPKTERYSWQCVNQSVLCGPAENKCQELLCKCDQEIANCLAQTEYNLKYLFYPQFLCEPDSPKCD
The test can be described thus: Inhibition of human group 10 sPLA2 by fluorescence assay.

The target in test [4] is T4, Phospholipase A2 group V (Homo sapiens) (UniProt P39877).
T4 sequence (whole entry): T2 sequence (P39877 whole entry)
The test can be described thus: Inhibition of human group 5 sPLA2 at […] by fluorescence assay.

Test [5] deals with T5, Group 10 secretory phospholipase A2 (Homo sapiens) (UniProt O15496).
T5 sequence (whole entry): T3 sequence (O15496 whole entry)
The test can be described thus: Inhibition of human group 10 sPLA2 at […] by fluorescence assay.

Test [6] deals with T6, Phospholipase A2, membrane associated (Mus musculus, UniProt P31482).
T6 sequence (P31482 whole entry): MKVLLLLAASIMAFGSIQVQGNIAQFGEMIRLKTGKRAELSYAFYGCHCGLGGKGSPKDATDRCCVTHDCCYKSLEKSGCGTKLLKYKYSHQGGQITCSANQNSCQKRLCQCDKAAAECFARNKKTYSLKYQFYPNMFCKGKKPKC
The test can be described thus: Inhibition of mouse group 2A sPLA2 by fluorescence assay.

Test [7] has as its target T7, Phospholipase A2 group V (Mus musculus, UniProt P97391).
T7 sequence (P97391 whole entry): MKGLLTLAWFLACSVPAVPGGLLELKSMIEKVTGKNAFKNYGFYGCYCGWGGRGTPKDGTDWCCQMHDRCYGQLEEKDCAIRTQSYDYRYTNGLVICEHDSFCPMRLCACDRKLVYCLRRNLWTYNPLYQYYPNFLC
The test is described as follows: Inhibition of mouse group 5 sPLA2 by fluorescence assay.

Test [8] concerns the target T8, Group 10 secretory phospholipase A2 (Mus musculus) (UniProt Q9QXX3).
T8 sequence (whole entry): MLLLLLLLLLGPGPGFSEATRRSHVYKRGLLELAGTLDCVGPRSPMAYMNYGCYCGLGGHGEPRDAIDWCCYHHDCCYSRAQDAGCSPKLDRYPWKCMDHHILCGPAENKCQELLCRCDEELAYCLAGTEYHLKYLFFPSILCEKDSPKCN
The test is described as follows: Inhibition of mouse group 10 sPLA2 by fluorescence assay. The following applies: concentration not given here. A digest of the protocol: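 Mouse GX sPLA2, recombinant, 10.7 ng per well, in 50 mM Tris-HCl pH 8.0 with 50 mM KCl, 1 mM CaCl2 and BSA. Started with pyrPG vesicles and read at ex 342/em 395 nm. Percent inhibition from initial fluorescence slopes at five concentrations. IC50 from a variable-slope sigmoidal dose-response fit.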

In test [9] the target is T9, Phospholipase A2, membrane associated (Homo sapiens) (UniProt P14555).
T9 sequence (whole entry): T1 sequence (P14555 whole entry)
The test is described as follows: Inhibition of human group 2A sPLA2 at […] by fluorescence assay.

Bounds are passed on as bounds.

As a reminder, the IC50 is the point on the concentration scale where inhibition reaches its midpoint. As a reminder, the inhibition is the relative decrease from the control value, in per cent.

Take `CCCCCCCCCCCCCCC(=O)C(=O)N[C@H](CC(C)C)C(=O)O`: the IC50 in test [1] is 1750 nM; on Phospholipase A2 group V [2], 1500 nM; in test [3] it was more than 1660 nM.

On to `CCCCCCCCCCCCCCC(=O)C(=O)NCCCCC(=O)O`, for which the IC50 in test [1] is 11700 nM. For the same compound, the inhibition in test [4] was determined as 49%; in test [5], 7%.

Consider `CCCCCCCCCCCCCCC(=O)C(=O)NCCC(=O)O`, for which the midpoint of inhibition in test [1], the IC50, lay at 5600 nM. Further, the values for the inhibition in test [4] and in test [5] were 47% and 18%, respectively.

Regarding `CCCCCCCCCCCCCCC(=O)C(=O)N[C@@H](Cc1ccccc1)C(=O)O`, the IC50 (in test [1]; against Phospholipase A2 group V [2]; in test [3]) was more than 1660 nM throughout.

Take `CCCCCCCCCCCCCCC(=O)C(=O)N[C@@H](CC(C)C)C(=O)O`: the IC50 was determined as 300 nM in test [1], 440 nM against Phospholipase A2 group V [2], 180 nM in [6] and 2600 nM at Phospholipase A2 group V [7]. For the same compound, the inhibition in [5] was 50%; in [8], 58%.

Consider `CCCCCCCCCCCCCCC(=O)C(=O)NCC(=O)O`, for which, in test [1], the IC50 was 4200 nM. The inhibition in test [4] was 43%; in test [5], 23%.

On to `CCCCCCCCCCCCCCC(=O)C(=O)NCC(=O)OC`, for which the inhibition in [9] amounted to 3%; in [4] it was 9%; in [5], 22%.

For `CCCCCCCCCCCCCCCC(=O)N[C@@H](CC(C)C)C(=O)O`, the IC50 (in [1]; on Phospholipase A2 group V [2]) was more than 1660 nM each time.
